The values below come from ChEMBL document CHEMBL4316604, “Discovery of Isaindigotone Derivatives as Novel Bloom's Syndrome Protein (BLM) Helicase Inhibitors That Disrupt the BLM/DNA Interactions and Regulate the Homologous Recombination Repair” (J Med Chem, 2019).

For assay [1], the target named is T1, RecQ-like DNA helicase BLM (Homo sapiens, UniProt P54132). The assay can be described thus: Inhibition of BLM (unknown origin) assessed as increase in RAD51-ssDNA filaments up to 5 uM after 24 hrs by ELISA based DNA exchange activity assay. On the technique in general: In an ELISA, binding on a coated surface is turned into a signal by an enzyme label.
T1 sequence (P54132 whole entry): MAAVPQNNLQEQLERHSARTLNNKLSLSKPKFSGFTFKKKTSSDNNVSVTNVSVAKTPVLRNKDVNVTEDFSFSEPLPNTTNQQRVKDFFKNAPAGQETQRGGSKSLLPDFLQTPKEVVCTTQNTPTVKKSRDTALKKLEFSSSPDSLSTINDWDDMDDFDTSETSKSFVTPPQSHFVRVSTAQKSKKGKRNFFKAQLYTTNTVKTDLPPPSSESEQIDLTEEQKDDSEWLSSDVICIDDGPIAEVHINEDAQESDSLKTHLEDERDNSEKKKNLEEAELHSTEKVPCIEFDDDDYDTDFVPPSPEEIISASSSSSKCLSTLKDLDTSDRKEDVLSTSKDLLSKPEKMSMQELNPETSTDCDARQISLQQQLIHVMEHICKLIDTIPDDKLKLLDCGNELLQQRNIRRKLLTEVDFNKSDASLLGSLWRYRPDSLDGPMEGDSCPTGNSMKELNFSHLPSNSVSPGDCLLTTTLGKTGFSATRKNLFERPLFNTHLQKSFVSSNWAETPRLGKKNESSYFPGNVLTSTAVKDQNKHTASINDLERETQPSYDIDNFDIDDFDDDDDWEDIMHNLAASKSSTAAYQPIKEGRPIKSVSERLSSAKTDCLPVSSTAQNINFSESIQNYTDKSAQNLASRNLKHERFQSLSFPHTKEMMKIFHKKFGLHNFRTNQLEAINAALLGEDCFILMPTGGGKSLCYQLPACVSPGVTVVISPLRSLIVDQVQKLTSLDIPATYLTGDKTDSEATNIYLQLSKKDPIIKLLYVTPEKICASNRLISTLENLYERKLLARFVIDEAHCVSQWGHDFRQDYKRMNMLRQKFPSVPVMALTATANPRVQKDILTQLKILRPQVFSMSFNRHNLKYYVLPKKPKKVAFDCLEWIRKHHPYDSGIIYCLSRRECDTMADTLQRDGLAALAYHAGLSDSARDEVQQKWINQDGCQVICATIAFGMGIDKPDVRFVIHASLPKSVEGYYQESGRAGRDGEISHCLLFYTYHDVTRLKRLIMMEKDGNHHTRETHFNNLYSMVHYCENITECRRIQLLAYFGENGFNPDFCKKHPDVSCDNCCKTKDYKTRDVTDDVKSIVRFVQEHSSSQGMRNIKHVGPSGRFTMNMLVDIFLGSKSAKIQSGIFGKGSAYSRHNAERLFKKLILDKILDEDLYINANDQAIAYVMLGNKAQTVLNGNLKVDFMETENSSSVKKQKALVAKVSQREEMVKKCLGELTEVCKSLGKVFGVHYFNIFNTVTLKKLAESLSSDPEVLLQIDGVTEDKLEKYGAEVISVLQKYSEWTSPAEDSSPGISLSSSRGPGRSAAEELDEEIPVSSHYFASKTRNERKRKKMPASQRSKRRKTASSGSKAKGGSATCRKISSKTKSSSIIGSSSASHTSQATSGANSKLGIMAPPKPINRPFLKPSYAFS
Assay [2] concerns the target T1, RecQ-like DNA helicase BLM. The assay can be described thus: Inhibition of BLM in human HCT116 cells assessed as DNA damage by measuring gammaH2AX up to 2 uM after 48 hrs by […]. It is filed as cell-based. (In general: Quantitative PCR measures a nucleic acid by following its amplification.)
Assay [3] relates to HCT-116. The assay can be described thus: Antiproliferative activity against human HCT116 cells after 24 hrs in presence of siRNA by MTT assay. The following applies: in the assay text read “after 48 hrs” for “after 24 hrs”. Format: functional, cell-based. An outline of the steps: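 HCT116 cells (5×10^3/well) grown 24 h, then exposed to 0–50 μM test agent; for knockdown, cells pre-treated with 50 nM BLM siRNA for 24 h first.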

Assay [4] has as its system RecQ-like DNA helicase BLM (Homo sapiens), P54132 [H996A]. The assay can be described thus: Inhibition of His-tagged BLM H996A mutant (unknown origin) binding to DNA assessed as effect on unbound DNA. An outline of the steps:
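Biotinylated forked DNA (50 nM) immobilised on streptavidin plates overnight at 4 °C. BLM or mutant (100 nM final) premixed with serially halved ligand in 3% BSA blocking buffer, ≤1% DMSO, 1 h on ice. Applied to the blocked plate for 1 h at 37 °C. Bound BLM detected with anti-BLM and HRP secondary, TMB, A450; Hill fit.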

Assay [5] concerns HCT-116. The assay can be described thus: Induction of apoptosis in human HCT116 cells assessed as up-regulation of CHK1 phosphorylation up to 2 uM after 24 hrs by Western blot analysis. A general note: A western blot detects proteins with antibodies after separation by electrophoresis.
Assay [6] has as its target T1, RecQ-like DNA helicase BLM. The assay can be described thus: Inhibition of His-tagged BLM (unknown origin) expressed in Escherichia coli BL21 (DE3) assessed as reduction in BLM helicase unwinding activity using 5'-biotin labeled forked-DNA as substrate after 1 hr by PAGE analysis.
For assay [7], the target named is T1, RecQ-like DNA helicase BLM. As to the kind of experiment: Inhibition of 5'-biotin labeled forked-DNA binding to BLM in human HCT116 cells assessed as increase in unbound DNA levels at 1 uM after 1 hr by Western blot-based pull down assay. It is filed as cell-based. An outline of the steps: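 Biotinylated duplex forked DNA loaded on streptavidin magnetic beads overnight at 4 °C. HCT116 RIPA lysate incubated with beads plus ligand for 1 h at 25 °C. Bead eluate and supernatant analysed for BLM by SDS-PAGE/western blot.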

Assay [8] deals with T1, RecQ-like DNA helicase BLM. The assay can be described thus: Inhibition of BLM in human HCT116 cells assessed as induction of HRR up-regulation after 24 hrs by GFP-based flow cytometry. Format: cell-based. Summed up:
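HCT116 cells (2×10^5) co-transfected with DR-GFP HRR reporter and I-SceI plasmid; 24 h later treated with 0–2 μM ligand (reference 0–50 μM); BLM siRNA knockdown where stated. GFP-positive cells counted by flow cytometry and normalised to untreated; triplicate, mean ± SD.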

Assay [9] concerns HCT-116. As to the kind of experiment: Induction of apoptosis in human HCT116 cells assessed as up-regulation of p53 phosphorylation up to 2 uM after 48 hrs by Western blot analysis. It is filed as functional, cell-based.
Assay [10] deals with RecQ-like DNA helicase BLM (Homo sapiens, UniProt P54132, M1111A). The assay can be described thus: Binding affinity to His-tagged BLM M1111A mutant (unknown origin) expressed in Escherichia coli BL21 (DE3) by ITC assay. Summed up:
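ITC at 25 °C in 2 mM MgCl2, 10 mM KH2PO4, pH 7.5: ligand (0.6 mM, syringe) titrated in 10 μL injections, 300 s apart, into BLM642-1296 wild-type or point mutant, or DNA (0.04 mM, cell). His-tagged BLM from E. coli BL21(DE3), induced with […] at 16 °C for 24 h. Heats integrated, fitted to 1:1 model for KD.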

pIC50, pKd: −log10 of the molar value. Activity calls are given as the source filed them. No cut-off for these calls is given here.

Chain of RecQ-like DNA helicase BLM (Homo sapiens, UniProt P54132, M1111A) (P54132 whole entry M1111A): as the sequence (P54132 whole entry) above, with M1111A counted along it
Chain of RecQ-like DNA helicase BLM (Homo sapiens), P54132 [H996A] (P54132 whole entry H996A): as the sequence (P54132 whole entry) above, with H996A counted along it

A word on the inhibition: it is the change of the read-out against control, counted positive when it falls. The term pIC50 denotes −log10 of the IC50, conventionally taken in molar units. One may read the pKd as −log10 of the Kd, conventionally taken in molar units. As for `CCN(CC)CCCNc1cc2nc3n(c(=O)c2cc1F)CC/C3=C\c1ccc(C(C)C)cc1`, the inhibition result was “Dose-dependent effect” in [1], 84.3% in [7] and “Dose-dependent effect” in assay [8]. Further, the inhibition result in assay [2] was “Active”. Besides, in the assay with HCT-116 [3], the result was inactive. Moreover, in assay [4], the inhibition result is “inactive”. In addition, the Activity entry in the assay on HCT-116 [5] and in the assay with HCT-116 [9] was “Dose-dependent effect” each time. Further, in assay [6], the pIC50 is 6.02. For the same compound, the pKd in assay [10] is 5.31.
